Only some compounds are listed: those with a hit (about 3.6% of all), similar ones and a draw of the others.
Measles CPE: compounds protecting cells from measles virus cytopathic effect, primary screen, measles RdRp inhibitor project, single point, MLSMR library, absorbance; AID 841, 2007; actives 1.5% (n = 140,000); protection (pct of control), % at 4 µM; Measles virus-infected cells, CPE protection; in the data active = protection mostly above about 24%, no sharp cut-off; inactive = mostly below about 26%
RAM inhibit: inhibitors of the yeast RAM network, primary screen, dse1pr::URA3 reporter, 5-FOA selection. S. cerevisiae dse1pr::URA3 reporter, 5-FOA growth OD615, 2 d; analog-sensitive cbk1-as2 kinase mutant strain. inhibition, % at 50 µM. actives 1.8% (n = 190,000). AID 868, 2007;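 active = inhibition above a set limit, 3 SD over mean compound inhibition, cut at about 8.4% in these data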;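 also: 0% = DMSO-only wells with no growth and 100% = 10 µM 1-NA-PP1 full growth; inhibition rescues growth on 5-FOA so higher OD means more RAM inhibition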
Yeast life ext: compounds extending yeast replicative lifespan, primary screen, S. cerevisiae, OD615. S. cerevisiae growth with nicotinamide; deaD strain in restrictive glucose medium. inhibition of the nicotinamide effect, % at 10 µM. actives 0.68% (n = 130,000);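 active = inhibition above a set limit, placed 3 SD over the median of all compounds, cut at about 26% in these data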;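 also: 0% = nicotinamide-treated wells and 100% = cells grown without nicotinamide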
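Assay system: engineered S. cerevisiae DeaD replicative-lifespan strain, galactose-grown log-phase cells; medium: restrictive CSMM-D dextrose medium; also added: nicotinamide, 1.5 mM, co-present with compound; schedule: 48 h compound exposure at 30 °C, humidified; detection: absorbance at 615 nm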
BB579 growth dn: growth inhibitors of yeast BB579 in restrictive medium, primary screen, yeast lifespan-shortening project, S. cerevisiae. OD615, 48 h. inhibition, % at 10 µM. actives 0.51% (n = 140,000);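 active = inhibition above a set limit, 3 SD over the mean compound inhibition, cut at about 44% in these data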
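Test system: Saccharomyces cerevisiae DeaD strain BB579, replicative lifespan model yeast | Buffer or medium: Restrictive CSMM-D medium | Doses: One dose, 10 µM compound with 0.25% DMSO | Incubation: 48 h exposure, 30 °C | Detection: Culture absorbance at 615 nm | Control set: Amphotericin B at 10 µg/mL as positive control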
RAM efflux-def: 5-FOA growth of efflux-deficient control yeast, dose response, counter-screen for RAM network inhibitor project, S. cerevisiae, OD615; max inhibition, %; shares compounds with RAM inhibit; AID 1305, 2008; S. cerevisiae efflux-deficient reporter strain, 5-FOA growth OD615, 2 days; 1,200 tested, under 10 active; call rule not given here;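 also: plate controls were vehicle for no effect and reference inhibitor for full effect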
* = called active by the depositor; nt = no result given.

SMILES | Measles CPE | RAM inhibit | Yeast life ext | BB579 growth dn | others
CC(C)CCN(N=O)[C@@H](Cc1ccccc1)CN(N=O)[C@@H](Cc1ccccc1)CN(C)N=O | nt | 20* | nt | nt | RAM efflux-def=8
O=c1c2ccc(Cl)cc2[nH]c(=S)n1-c1cccnc1 | nt | 16* | nt | nt | RAM efflux-def=2
CCCCCn1c(=O)c(C(=O)NCc2ccncc2)c(O)c2ccccc21 | 26 | -2 | 0 | 0
Cc1cccc(OCC(=O)N2CCN(Cc3ccncc3)CC2)c1 | 43* | 1 | -6 | -16
CCOc1ccc(N2C(=O)/C(=C\c3cccs3)C(=O)NC2=S)cc1 | nt | 5 | nt | nt
Cc1cccc(C)c1NC(=O)c1cccn(Cc2ccc3c(c2)OC(F)(F)O3)c1=O | 1 | 1 | -17 | -37
Cc1cc(Cl)nc(N)n1 | 3 | 2 | 2 | -21
O=P(Oc1ccccc1)(Oc1ccccc1)C(Nc1ccccc1)c1ccccc1 (stereo unspecified) | 11 | 9.4* | 4 | -7
CCCCCCn1c(=O)c(C(=O)Nc2cnccn2)c(O)c2ccccc21 | nt | 8.7* | nt | nt
O=C(Nc1cccc(C(F)(F)F)c1)c1cccn(Cc2ccc3c(c2)OC(F)(F)O3)c1=O | 4 | 14* | -13 | -72 | RAM efflux-def=3
CN1/C(=C\C=C2C(=O)NC(=S)NC2=O)C(C)(C)c2ccccc21 | nt | 11* | nt | nt | RAM efflux-def=5
COP(=O)(OC)C(Nc1ccccn1)c1ccccc1 (stereo unspecified) | 12 | 0 | -3 | -11
O=C(C(=O)N1CCOCC1)c1cn(Cc2ccccc2)c2ccccc12 | nt | 1 | nt | nt
COc1cccc(-n2c(=S)[nH]c3ccccc3c2=O)c1 | nt | 1 | nt | nt
O=C1CCN(C(=O)C(Cl)Cl)N1 | nt | 1 | nt | nt
CCC(=O)Oc1ccc(C(=O)Nc2cccc(C(=O)c3ccccc3)c2)cc1 | 34 | 12* | 3 | -41 | RAM efflux-def=0
O=C(c1ccco1)c1cn(Cc2ccccc2)c2ccccc12 | 5 | 6 | -10 | -1
C=Cn1ccnc1P(=S)(c1ccc(Cl)cc1)c1nccn1C=C | nt | 1 | nt | nt
Nc1c(C(=O)NCCc2ccccc2)c2nc3ccccc3nc2n1CCN1CCOCC1 | 7 | -1 | -35 | 99*
CSCCC(N=Cc1c(O)n(-c2ccc(Br)cc2)c(=O)[nH]c1=O)C(=O)OC(C)(C)C (stereo unspecified) | 15 | 1 | -6 | -31
N#Cc1c(/N=C/c2ccc(O)cc2O)sc2c1C1CCN2CC1 | 7 | 1 | -6 | -40
Clc1ccc2c(c1)C(c1ccccc1Cl)=NCc1nnc(N3CCN(CCOc4ccccc4)CC3)n1-2 | 28* | 1 | 18 | -9
COP(=O)(OC)C(NS(=O)(=O)c1ccccc1)C(Cl)(Cl)Cl (stereo unspecified) | nt | -2 | nt | nt
O=c1[nH]c(=S)[nH]c(O)c1N=Nc1ccc2c(c1)OCO2 | nt | 10.0* | nt | nt
C=CCn1c(O)c(C(C)=NCCc2ccccc2)c(=O)[nH]c1=O | 24* | 3 | -9 | -18
SMILES | Measles CPE | RAM inhibit | Yeast life ext | BB579 growth dn | others
C=CC1CN2CCC1CC2c1[nH]c2ccccc2c1CCO (stereo unspecified) | 2 | 1 | 10 | -31
CCc1ccc(-n2c(O)c(/C=N/NC(=O)c3ccncc3)c(=O)[nH]c2=O)cc1 | 9 | 11* | 0 | -9
O=C(Nc1ccc(C(F)(F)F)cc1)c1cccn(Cc2ccc3c(c2)OC(F)(F)O3)c1=O | 21 | 10* | -5 | -94
Cc1[nH]c2ccccc2c1C(=O)C(=O)N1CC2CC(C1)c1cccc(=O)n1C2 (stereo unspecified) | nt | 3 | nt | nt
O=CC(Cl)P(=O)(N1CCCCC1)N1CCCCC1 (stereo unspecified) | 7 | 2 | -8 | -51
CC(C)Oc1cccc(NC(=O)c2cccn(Cc3ccc4c(c3)OC(F)(F)O4)c2=O)c1 | 13 | 13* | -4 | -74 | RAM efflux-def=1
CNC(=O)Oc1cccc(-c2cn3cc(OC(=O)NC)ccc3n2)c1 | 8 | 0 | -3 | 51*
c1ccc(C2OCCN3CCCCC23)cc1 (stereo unspecified) | 19 | 1 | 0 | -23
COc1cccc(CN2CCCCC2c2cccnc2)c1 (stereo unspecified) | 12 | 1 | -11 | -15
CCCCCc1nc2c(c(=O)c3ccccc3n2C)c(=O)n1C1CCCCCC1 | 26 | 2 | 34* | 15
COc1ccc(CN2CCCCC2c2cccnc2)cc1C (stereo unspecified) | 38* | 1 | -7 | -40
COc1cccc(NP(=O)(Oc2ccccc2Cl)Oc2ccccc2Cl)c1 | 17 | 13* | 11 | -28 | RAM efflux-def=2
O=c1[nH]c(O)c(/C=C2\C=NN=C2c2ccccc2)c(=O)[nH]1 | 3 | 1 | -8 | -43
CC1(C)OC(c2ccccc2)=C/C(=C/C=C2C(=O)NC(=S)NC2=O)O1 | nt | 18* | nt | nt | RAM efflux-def=6
CC(Cc1ccccc1)NC(=O)NC(C)Cc1ccccc1 (stereo unspecified) | 12 | 4 | -1 | -11
CN=C(SCc1cc2c(cc1Cl)OCO2)c1c(O)n(C)c(=O)n(C)c1=O | 27 | -1 | 56* | 18
O=C(c1ccco1)c1cn(Cc2ccccc2Cl)c2ccccc12 | 16 | 18* | -9 | -29 | RAM efflux-def=4
CC1=CC(=C2C(=O)NC(=S)NC2=O)C=C(C(F)(F)F)N1CCc1ccccc1 | nt | 11* | nt | nt
CC(C)c1ccc(-n2c(O)c(/C=N/NC(=O)c3ccncc3)c(=O)[nH]c2=O)cc1 | 12 | 0 | -1 | -33
Cc1cc(Cl)ccc1C(=O)C1CCCN(C2CCSCC2)C1 (stereo unspecified) | nt | 1 | nt | nt
Cc1cc(/C=C2/C(=O)NC(=O)N(C)C2=O)c(C)n1-c1ccccc1 | nt | 4 | nt | nt
O=C1NC(=S)N(c2ccccc2F)C(=O)/C1=C\c1cccs1 | 12 | 2 | 6 | 73*
CN(C[C@H](Cc1ccccc1)N(C[C@H](Cc1ccccc1)N(CCC(C)(C)C)N=O)N=O)N=O | nt | 13* | nt | nt | RAM efflux-def=3
Cc1cc(C=C2C(=O)N(C)C(=S)N(C)C2=O)c(C)n1-c1cccnc1 | 4 | 1 | 51* | 13
CCN1CCN(Cc2cc(C(C)(C)C)c(O)c(C(C)(C)C)c2)CC1 | 60* | 0 | -3 | -24
CCCCCc1nc2ccccc2c(=O)n1-c1ccccc1[N+](=O)[O-] | 7 | 5 | 7 | -21
c1ccc(C2CC3CC4(CCCC4)N2O3)cc1 (stereo unspecified) | 6 | 1 | 2 | -70
CCC(C)NC(=O)c1c(N)n(CC2CCCO2)c2nc3ccccc3nc12 (stereo unspecified) | 29 | 9.1* | -7 | -29
CCc1ccccc1N1C(=O)NC(=O)/C(=C\c2cc(C)n(C)c2C)C1=O | 19 | 4 | 0 | -10
